Bioassay records as filed in PubChem.
An excerpt weighted towards active compounds, which were near 1.9% of everything screened.
ABHD5 PLIN5 PPI = inhibitors of human ABHD5-perilipin-5 interaction | Split G. princeps luciferase complementation, luminescence, 4 h | inhibition, % at 4 µM | actives 0.78% (n = 360,000);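 active = inhibition above the mean inhibition across every tested compound plus 3 SD, cut at about 22% in these data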;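 also: 0% = DMSO only wells and the 100% control is not disclosed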
XiGFP reactiv = X-chromosome reactivation activator. XiGFP mouse fibroblasts, % GFP-positive cells imaging, 3 d; cells co-treated with 5-aza-dC sensitizer; scaled so ellipticine positive control = 100%. activation, % at 7.58 µM. actives 0.055% (n = 360,000);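 active = mean normalized replicate activation at least 10% and every replicate at or above 10%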;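 also: 0% = median of on-plate neutral control wells and 100% = ellipticine 6 µM median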
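System: 68-5-11 XiGFP fibroblast line | Buffer or medium: DMEM containing 5-aza-dC | Compound: Single point | Times: Compounds 3 days, fix/stain 15 min at room temperature | Benchmarks: Positive control ellipticine, 6 µM final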
Rpn11 block = inhibitors of human proteasome Rpn11 | human 26S proteasome, Ub4-pepOG fluorescence polarization; 20S core pre-blocked with epoxomicin | actives 0.59% (n = 360,000) | AID 588493 | inhibition, % at 20 µM | O00487;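 active = inhibition at 20 µM, scaled to each plate's controls, above about 33%, limit read from the data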
Rin1-Abl PPI inh = inhibitors of human Rin1-Abl protein interaction; TR-FRET Rin1/Abl binding, biochemical; inhibition, % at 7.35 µM; actives 0.4% (n = 360,000); AID 588664; in the data active = inhibition above about 5%, passing the limit was not always enough
NadD inh = inhibitors of Staphylococcus aureus NadD; actives 0.78% (n = 360,000); purified NadD enzyme, colorimetric absorbance read-out; inhibition, % at 20 µM; in the data active = inhibition above about 26%
Rin1-Abl confirm = Rin1-Abl interaction inhibition confirmation | shares compounds with Rin1-Abl PPI inh | TR-FRET Rin1-Abl binding, purified proteins | inhibition, % at 7.35 µM | actives 49% (n = 1,300)
GFP quencher = counter-screen for Rin1-Abl inhibitors: GFP fluorescence quenchers; shares compounds with Rin1-Abl PPI inh; inhibitors/quenchers counterscreen; inhibition, % at 6.75 µM; actives 8.5% (n = 1,300); AID 602125;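 also: ABL1-eGFP fusion protein alone without its partner RIN1-SBP; 0% = protein with vehicle and 100% = wells lacking protein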
GFP quench dose = counter-screen for Rin1-Abl inhibitors: GFP quenchers, dose response; shares compounds with Rin1-Abl PPI inh; GFP fluorescence interference/quenching counterscreen; IC50, µM; 230 tested, under 10 active; call rule not given here;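 also: ABL1-eGFP fusion protein alone without its RIN1 binding partner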
* = called active by the depositor; x = not tested or not shown. Rule as the data show it, unless noted: active = inhibition above about 6.5%; inactive = the rest.

SMILES	ABHD5 PLIN5 PPI	XiGFP reactiv	Rpn11 block	Rin1-Abl PPI inh	NadD inh	Rin1-Abl confirm	GFP quencher	others
Cn1c(=O)c2c(nc(SCCCC#N)n2Cc2c(F)cccc2Cl)n(C)c1=O	10.3	0.2	-1.1	7.2*	-5.0	9.2*	-1.0
Cc1cccc(C(=O)Nc2cccc(C(=O)N/N=C/c3ccccn3)c2)c1	-0.9	0.2	-4.1	19.0*	-9.5	-2.6	0.0
CCCCCCCC[n+]1c(C)n(-c2ccccc2)c2ccc(NC(C)=O)cc21	5.7	0.0	0.4	5.0*	3.8	6.7*	-0.2
N#CCCN(C(=O)COC(=O)c1ccc2c(=O)n3c(nc2c1)CCC3)c1ccccc1	3.2	0.0	-3.3	12.0*	-1.5	-0.3	-0.8
CC(C)C[C@@H]1COCc2cn(nn2)CC[C@H](Cc2cccc(Cl)c2)C(=O)N1	x	0.2	x	x	x	x	x
Brc1ccc(-c2nnc3c4ccccc4nc(N4CCOCC4)n23)cc1	7.9	x	-0.8	-2.2	-0.3	x	x
C[C@H](CO)N1C[C@H](C)[C@@H](CN(C)Cc2ccc(C(=O)O)cc2)OCCCC[C@H](C)Oc2ccc(NC(=O)Nc3ccc4c(c3)OCO4)cc2C1=O	x	-0.6	x	x	x	x	x
COc1ccc(CNC2CCCc3ccccc32)c(OC)c1 (stereo not drawn)	-6.9	0.0	2.0	6.2*	-4.4	0.1	-0.4
CCn1c2ccccc2c2cc(CN3CCN(S(C)(=O)=O)CC3)ccc21	17.8	-0.1	7.7	6.1*	-9.0	-2.5	-1.9
COc1ccc(C(=O)Oc2ccc3ccc(=O)oc3c2)cc1	-3.8	-0.1	3.9	1.2	-1.1	x	x
O=C(Nc1ccc(NC(=S)NC(=O)c2cccs2)cc1)c1ccccc1	-4.6	x	2.8	-5.5	1.3	x	x
CCOc1ccc(CCNC(=O)c2ccc(C)c(NC3=NC4CS(=O)(=O)CC4S3)c2)cc1 (stereo not drawn)	0.4	0.1	-4.4	5.4	-3.7	x	x
O=C(COC(=O)c1cc(=O)[nH]c2ccccc12)NC1CCCCC1	-8.9	0.0	-1.3	-4.9	1.0	x	x
COc1ccc(S(=O)(=O)N2CCCCCC2)cc1C(=O)Nc1ccc(C(=O)N(C)C)cc1	-4.4	0.0	-2.3	37.8*	-2.9	43.1*	1.1	GFP quench dose=>67.5
O=c1[nH]cnc2c1C(c1ccccc1)c1c(nc[nH]c1=O)O2	4.8	0.0	8.9	22.9*	-7.9	43.7*	-0.1	GFP quench dose=>67.6
COc1cccc(NC(=O)C[C@H]2CC[C@H]3[C@H](COc4ccc(NC(=O)C5CCOCC5)cc4C(=O)N3C)O2)c1	x	0.3	x	x	x	x	x
Cc1noc(C)c1S(=O)(=O)Nc1ccc2c(c1)C(=O)N([C@H](C)CO)C[C@H](C)[C@H](CN(C)C(=O)Nc1ccc3c(c1)OCO3)O2	x	-0.9	x	x	x	x	x
CCOC(=O)NC(=O)COC(=O)CCCc1nc2ccccc2s1	0.2	0.2	-9.2	5.4*	-3.3	-1.4	-1.7
CCN(C(=O)Cc1ccc(NC2=NC3CS(=O)(=O)CC3S2)cc1)c1ccccc1 (stereo not drawn)	0.4	0.1	1.6	14.6*	1.7	11.0*	-0.7
Cc1cc(-c2nn(-c3ccccc3F)cc2CN2CCCC(O)C2)c(C)s1 (stereo not drawn)	8.2	0.0	-9.1	5.7*	-3.9	1.3	-0.3
O=C(CN1CCOCC1)NCC[C@@H]1CC[C@@H](NC(=O)Nc2ccc(F)cc2)[C@@H](CO)O1	x	-0.1	x	x	x	x	x
C[C@@H]1CCCCO[C@H](CN(C)C(=O)Nc2cccc3ccccc23)[C@@H](C)CN([C@@H](C)CO)C(=O)c2cc(NS(=O)(=O)c3ccccc3)ccc2O1	x	0.1	x	x	x	x	x
COc1ccc(C[C@H]2CN3C(=NC[C@@H]3Cc3ccc(O)cc3)N2C[C@H](C)NC(=O)c2ccc(C)c(Br)c2)cc1	18.7	x	-8.0	9.4*	12.7	1.3	0.0
C[C@@H]1CCCCO[C@H](CN(C)C(=O)c2ccccc2)[C@H](C)CN([C@H](C)CO)C(=O)c2cc(NS(C)(=O)=O)ccc2O1	x	-1.2	x	x	x	x	x
CCCOc1ccc(/C=N/NC(=O)CSc2ccccn2)cc1OC	8.2	0.0	-6.6	16.1*	0.8	21.9*	-0.3	GFP quench dose=>67.6
SMILES	ABHD5 PLIN5 PPI	XiGFP reactiv	Rpn11 block	Rin1-Abl PPI inh	NadD inh	Rin1-Abl confirm	GFP quencher	others
Cc1cc(C)cc(OCc2nnc(SCC(=O)c3ccc(Br)cc3)o2)c1	-3.2	x	11.2	4.7*	0.5	0.8	-0.6
CCC(=O)N(C)C[C@@H]1Oc2cc(C#CC3(O)CCCC3)ccc2S(=O)(=O)N([C@H](C)CO)C[C@H]1C	x	-2.0	x	x	x	x	x
CCS(=O)(=O)N1CC2(C1)[C@H](c1ccccc1)[C@@H](CO)N2C(=O)C1CC1	x	0.0	x	x	x	x	x
Cc1ccc(N=C2NC(=O)/C(=C/c3cccn3C)S2)cc1	4.4	0.3	36.9	-2.0	-5.4	x	x
Cc1ccc(C(=O)NC2(O)C(=O)c3ccccc3C2=O)cc1C	10.7	0.1	7.2	11.7*	-3.8	15.9*	2.7
COc1ccc(C2c3[nH]c4ccccc4c3C[C@H]3C(=O)N(C4CCN(Cc5ccccc5)CC4)CC(=O)N23)cc1OC (stereo partly drawn)	0.8	0.0	7.4	10.3*	6.8	8.2*	-0.5
CCC(=O)Nc1c(C#N)c2nc3ccccc3nc2n1-c1ccc(C)cc1	-3.5	-0.2	14.6	1.4	-3.3	x	x
O=c1c2sc3nc(N4CCOCC4)c4c(c3c2ncn1CCc1ccccc1)CCCC4	-4.8	x	-3.9	-0.3	2.7	x	x
COc1cc2c(cc1OC)CN(CC(=O)Nc1cccc(C)c1)CC2	5.0	x	-2.8	6.5*	-2.3	1.6	-0.4
COc1cc2nc(Nc3cccc(F)c3)nc(N)c2cc1OC	6.3	0.1	-3.0	8.9*	-14.8	13.5*	0.9
N#C/C(=C\c1ccc(O)c(O)c1)C(=O)Nc1cccc2ncccc12	4.0	x	14.2	8.7*	86.2*	12.5*	14.4*
CCCOc1ccc(/C=N\NC(=O)CCc2n[nH]c(=O)[nH]c2=O)cc1OC	-11.6	0.1	2.9	7.8*	-0.8	8.8*	0.3
C[C@H](CO)N1C[C@H](C)[C@H](CN(C)S(=O)(=O)c2cn(C)cn2)Oc2ccc(NS(=O)(=O)c3cn(C)cn3)cc2C1=O	x	-1.1	x	x	x	x	x
CCCNC(=O)Nc1ccc2c(c1)C(=O)N(C)C[C@H](OC)[C@H](C)CN(CCC(F)(F)F)[C@H](C)CO2	x	0.3	x	x	x	x	x
COc1cc(CNCc2ccccc2)c(Br)cc1OC1CCCC1	4.7	0.0	1.7	8.8*	-3.5	5.3	-1.0
Fc1cccc(Cc2c(-c3ccccc3)nc3ccc(Br)cn23)c1	-0.2	0.8	-3.6	-30.3	6.2	x	x
